Key:
[1] = Stability in potassium phosphate buffer at pH 7.4 up to 4 hrs; format: physicochemical; conditions: pH 7.4, 4 h
Summary of the method: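 Negative control run under the blood-incubation conditions but in 50 mM potassium phosphate buffer, pH 7.4, instead of blood. Genistein glucuronides (G-7-G plus G-4′-G, with aglycone) or sulfates (G-7-S plus G-4′-S, with aglycone) held at 37°C in a shaking water bath up to 4 h. Sampled at 0, 60, 120 and 240 min and read by UPLC-MS/MS.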

Blood = experiment: Stability in Wistar rat blood at 3 uM up to 4 hrs by UPLC-MS/MS analysis; format: ADME, tissue-based
Summary of the method: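 Genistein glucuronide mixture (G-7-G plus G-4′-G, 3 μM) with 3.8 μM genistein incubated in fresh rat whole blood, 37°C shaking water bath. Sampled at 0, 60, 120 and 240 min. Reaction stopped with acetonitrile containing daidzein internal standard. Genistein and conjugates quantified by UPLC-MS/MS using multiple reaction monitoring. n = 3.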

[2] = Biliary excretion in BCRP-/- mouse treated with genistein measured after 2.5 hrs post intestinal perfusion by UPLC-MS/MS analysis; format: ADME, Bile; conditions: in vivo, other
Summary of the method: (§1)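 Gallbladder bile taken after 2.5 h of simultaneous small intestine/colon perfusion with 10 μM genistein (HBSS pH 7.4, 0.191 ml/min) in FVB or Bcrp1(−/−) mice (n = 4). Bile diluted 20-fold in HBSS, daidzein internal standard in acetonitrile added, dried and reconstituted. Genistein and conjugates quantified by UPLC-MS/MS.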

[3] = Biliary excretion in wild-type FVB mouse treated with genistein measured after 2.5 hrs post intestinal perfusion by UPLC-MS/MS analysis; format: ADME, Bile; conditions: in vivo, other; summary of the method: as §1

O=C(O)[C@H]1O[C@@H](Oc2ccc(-c3coc4cc(O)cc(O)c4c3=O)cc2)[C@H](O)[C@@H](O)[C@@H]1O
Stability [1]: Stable | Stability (Blood): Stable | Drug excretion [2]: metabolite_detected | Drug excretion [3]: metabolite_detected

Reference: ChEMBL document CHEMBL3526009, “Breast cancer resistance protein (ABCG2) determines distribution of genistein phase II metabolites: reevaluation of the roles of ABCG2 in the disposition of genistein” (Drug Metab Dispos, 2012)
